Assay results published in ChEMBL document CHEMBL2157987, “Benzimidazole bearing oxadiazole and triazolo-thiadiazoles nucleus: design and synthesis as anticancer agents” (2012).

Columns and labels:
[1] = tested on: UO-31; assay: Cytotoxicity against human UO31 cells assessed as cell growth at 10 uM after 48 hrs by SRB assay; format: functional; conditions: UO-31, 48 h, read-out: Activity
Outline: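 This was a single-concentration screen on UO-31 in RPMI 1640 with 5% FBS. Compound went on 24 h after plating, with 48 h exposure at 37 °C. End point was sulforhodamine B protein staining read at 515 nm. Results are percent growth of treated cells relative to untreated controls and time-zero plates.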

[2] = tested on: K562; assay: Cytotoxicity against human K562 cells assessed as cell growth at 10 uM after 48 hrs by SRB assay; format: functional; conditions: K562, 48 h, read-out: Activity
Outline: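 NCI single-dose screen at 10 µM. Cells were incubated 48 h and the end point was read by sulforhodamine B protein staining. Results are given as percent growth of treated cells relative to untreated controls. Growth of 32% or less was counted as active.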

SMILES	growth at 10 µM [1] [%]	growth at 10 µM [2] [%]
O=C(CCc1nnc(-c2cc(O)c(O)c(O)c2)o1)c1nc2ccccc2[nH]1	62.2	
O=C(CCc1nnc(/C=C/c2ccccc2)o1)c1nc2ccccc2[nH]1		24.6
O=C(CCc1nnc2sc(-c3cc(O)c(O)c(O)c3)nn12)c1nc2ccccc2[nH]1		8.3
Nc1cc(Br)c(-c2nn3c(CCC(=O)c4nc5ccccc5[nH]4)nnc3s2)c(Br)c1		7.05
O=C(CCc1nnc2sc(/C=C/c3ccccc3)nn12)c1nc2ccccc2[nH]1		2.17
